Bioassay records (PubChem BioAssay)
Compounds with a hit are over-represented: about 4.8% of the library has one in this group of screens.
T cruzi inh: T. cruzi replication inhibition; T. cruzi beta-gal in NIH3T3, luminescence, 90 h; inhibition, % (test concentration not listed); actives 1.4% (n = 300,000);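 active = mean inhibition across valid replicates above about 55%, limit read from the data; inconclusive = mean below that limit but half or more replicates reach it; inactive = mean below it, under half of replicates reach it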;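 note: signal also drops with host cell toxicity which is not excluded here; 0% = plate median of DMSO wells and 100% = zero luminescence signal; higher percent means less beta-gal luminescence so fewer parasites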
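compound dosing = single 50 nL compound addition per well in DMSO | material = NIH/3T3 host cells with β-galactosidase reporter T. cruzi | input = 5,000 host fibroblasts per well | timing = ≥90 h infection period, 3 h prior cell attachment | read-out basis = percent inhibition of parasite-derived β-gal signal | detection = GalScreen β-gal luminescence, detergent lysis, 60 min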
WT yeast gro inh: growth inhibition of WT yeast, mitochondrial fusion screen; mitochondrial fusion phenotypic screen, WT strain; AID 1362; actives 2.1% (n = 190,000); inhibition, % at 10 µM; in the data active = inhibition above about 58%; tested in S. cerevisiae
Beta apoptosis: beta cell apoptosis inhibition; INS-1E cytokine-induced death, ATP luminescence, 48 h; percent of positive-control rescue, neutral wells zero; actives 0.8% (n = 300,000); protection from apoptosis, % (no concentration beside the values); AID 435005;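 active = Every replicate reaches about 75%, or at least half do and their mean reaches it too, limit read from the data; inconclusive = At least half of replicates reach the limit but their mean does not; inactive = Under half of replicates reach the limit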;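 note: 0% = cytokine-treated negative control wells and 100% = positive control rescue; higher means more ATP so stronger rescue from cytokine killing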
CSC inhib: cancer stem cell inhibition; cancer stem cell-like cells viability, luminescence; inhibition, % at 7.5 µM; actives 1.1% (n = 300,000); AID 2717; in the data active = inhibition above about 75%; inconclusive = no clear call, values can overlap the other calls; tested in HMLE shEcad cells
Efflux pump inh: blocks antifungal efflux pumps in multiplex yeast assay. actives 0.44% (n = 330,000). AID 485275. S. cerevisiae Candida pump triplex, Nile Red efflux. inhibition, % at 10 µM;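 active = plate passing quality check with inhibition over a set limit, or well fluorescence over plate mean plus 4 SD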;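 note: Nile Red retained in pooled yeast measured as flow cytometry median fluorescence; 0% = buffer negative control and 100% = Enniatin B positive control; higher means more Nile Red kept so more efflux inhibition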
Mot1-301 SUMO: SUMOylation pathway inhibition by Mot1-301 growth rescue | actives 1% (n = 320,000) | growth rescue, % at 18.8 µM | S. cerevisiae Mot1-301 growth rescue, ATP luminescence, 38.5C; percent above DMSO median, 100 means doubled;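 active = every valid replicate shows activation above 250% relative to neutral control wells; inactive = the rest, any valid replicate at or below 250%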;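 note: OY570 slx delta 5 strain wells were the positive control but not used for scaling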
The depositor's hits bear a star; ? = inconclusive; · = no result given.

SMILES	T cruzi inh	WT yeast gro inh	Beta apoptosis	CSC inhib	Efflux pump inh	Mot1-301 SUMO
COC(=O)c1ccc(C2Nc3cccc4cccc(c34)N2)cc1	66.6*	19.5	1.0	-5.2	0.1	-20.1
CCCCn1c(N)c(N(CCC(C)C)C(=O)c2ccc([N+](=O)[O-])s2)c(=O)[nH]c1=O	63.6*	·	1.1	·	-0.1	144.3
CCOC(=O)C1CCN(c2c(C(=O)c3ccccc3)cnc3ccc(CC)cc23)CC1	-0.3	75.5*	6.5	-12.2	0.1	3.9
COc1ccc2nc(SCC(=O)NCc3ccc(OC)c(OC)c3)[nH]c2c1	3.3	·	-17.9	-5.9	0.0	86.3
CCCn1nnnc1NC(=O)COc1ccc(Br)cc1	-6.1	18.1	-6.1	2.7	0.2	12.3
Cc1ccc(S(=O)(=O)N(C)CC(=O)NNC(=O)CCC(=O)c2ccc(F)cc2)cc1	·	·	-6.9	-13.8	0.0	10.9
CN(C)CCCNC(=O)c1cc2c3ccccc3n(C)c2s1	74.3*	-7.2	2.2	24.1	-0.2	-5.4
Cn1c(C(=O)OCC(=O)NCc2ccco2)cc2sccc21	-9.0	6.1	-1.1	11.2	0.7	-1.5
O=C(NC1CCCC1)c1ccc2c(c1)N(Cc1ccccc1)CCS2	6.9	·	6.5	19.7	0.0	1.5
COc1ccc(NC(=O)c2cccnc2)cc1	-11.5	·	69.8	-4.2	0.1	32.7
COc1ccc(C(=O)/C=C/C(=O)N(CC(=O)NC2CCCCC2)Cc2ccccc2)c(O)c1	59.7*	40.6	·	·	·	·
CCOC(=O)Cn1c(=NC(=O)c2ccc([N+](=O)[O-])s2)sc2ccccc21	51.4	64.5*	18.6	12.1	0.0	-9.4
Oc1ccc(-c2nc3c4c(ncn3n2)-c2ccccc2CC42CCCC2)cc1	43.7	96.0*	-5.1	-5.7	-0.3	-7.3
O=C(/C=C/c1ccc2c(c1)OCCCO2)c1ccc2ccccc2c1O	-1.2	-2.7	-6.5	94.8*	3.9	-13.9
O=C(NCC1CCCO1)/C(=C\c1ccccc1F)NC(=O)c1ccccc1 (stereo unspecified)	30.9	·	0.4	-8.7	0.2	20.5
O=C(c1ccc(Cl)cc1)c1c[nH]c(C(=O)C(Cl)(Cl)Cl)c1	-14.4	82.5*	-16.5	50.7	0.1	61.9
COc1ccc(-c2c(C(F)(F)F)[nH]n3c(=O)cc(-c4ccccc4)nc23)cc1	-15.1	·	-4.4	91.8*	0.4	8.1
COc1ccc(NC(=O)C23CC4CC(C2)CC(n2cnc(Br)n2)(C4)C3)cc1OC	5.6	-7.4	2.4	-9.7	0.1	2.2
COc1ccc(C2c3ccc(O)cc3Oc3ncn(Cc4ccco4)c(=N)c32)cc1 (stereo unspecified)	49.7	·	-3.1	20.2	0.0	-30.9
CCN(CC)CCNc1c2c(c(C#N)c3nc4ccccc4n13)CCCC2	63.4*	54.7	·	-13.0	-0.1	154.7
N#C/C(=C/c1ccc(N2CCCCC2)o1)c1cccc(F)c1	55.6*	21.1	·	10.7	0.4	9.3
CNC(=O)CSc1nc2cccnc2n1-c1ccc(F)cc1	5.6	·	-0.5	12.6	-0.1	-7.9
Cc1ccc(-c2nn(-c3ccccc3)cc2C(=O)Nc2ccc(C)c(S(=O)(=O)N3CCOCC3)c2)cc1	72.9*	3.9	7.0	7.6	-0.2	-3.4
CCOc1ccc(C(=O)Nc2cccc3cccnc23)cc1	5.6	·	3.5	-7.8	0.3	-12.6
COc1cc2c(cc1OC)C(=O)N1[C@H]3c4ccccc4OC[C@@H]3[C@H](c3ccccc3)[C@]1(C)C(=O)N2	·	·	0.0	6.9	0.0	182.9
SMILES	T cruzi inh	WT yeast gro inh	Beta apoptosis	CSC inhib	Efflux pump inh	Mot1-301 SUMO
CCc1nnc(NC(=O)c2nc(S(=O)(=O)Cc3ccccc3)ncc2Cl)s1	-8.6	·	-37.4	100.6*	0.1	-5.7
O=[N+]([O-])c1cccc(-c2csc(Nc3ccccc3)n2)c1	27.6	64.7	10.2	94.4*	0.1	22.0
Cc1ccc(-n2c(CNc3ccc(F)cc3)nnc2SCC(N)=O)cc1	-12.6	1.7	5.7	-15.3	-0.1	52.6
Fc1ccc(F)c(C2=NNC(=Nc3ccccc3F)SC2)c1	-0.6	63.2*	37.1	20.3	-0.2	0.4
CSc1cccc(CN2CCCC(C(=O)Nc3cccc(-n4cccn4)c3)C2)c1 (stereo unspecified)	6.8	·	-4.7	10.5	0.3	87.6
CC(CCc1ccccc1)NC(=O)COC(=O)c1ccccc1O (stereo unspecified)	7.3	-5.8	-2.3	-3.2	0.0	-6.3
